Assay results taken from PMC2172688 (The Journal of Cell Biology, 2003).
Blank lines part the entries; values can stand above or below the molecule they belong to.

Assays:
Tsg101 UEV domain = target: T1, Tsg101 UEV domain (Homo sapiens, UniProt Q99816); experiment: BIAcore biosensor binding of Tsg101 UEV to immobilized GST–peptide fusions; details: relative to HIV-1 PTAP peptide
T1 sequence (Q99816 2-145 limits assumed): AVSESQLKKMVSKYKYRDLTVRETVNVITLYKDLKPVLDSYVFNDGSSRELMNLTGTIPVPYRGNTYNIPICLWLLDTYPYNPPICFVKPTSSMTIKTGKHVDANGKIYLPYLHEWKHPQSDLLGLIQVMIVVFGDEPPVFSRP
How it was run: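 Purified recombinant Tsg101 UEV domain was flowed over immobilized GST fusions of 10-amino-acid peptides spanning the central P(S/T)AP motifs of HIV-1 NL4–3 Gag, Tsg101 and Hrs. A mutant Gag PTAP peptide served as negative control. Binding was recorded at a range of UEV concentrations, and binding isotherms were plotted against concentration.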

[1] = target: GST fusion of a 10-amino acid peptide spanning the PSAP motif of human Hrs (human); experiment: SPR
[2] = target: GST fusion of a 10-amino acid peptide spanning the PTAP motif of human Tsg101 (human); experiment: SPR
[3] = target: GST fusion of a 10-amino acid peptide spanning the PTAP motif of HIV-1 NL4-3 Gag (HIV-1 NL4-3); experiment: SPR
[4] = target: T2, Tsg101–Gal4p binding domain fusion, full-length wild-type Tsg101 (human, UniProt Q99816 1-390); experiment: two-hybrid
T2 sequence (looked up): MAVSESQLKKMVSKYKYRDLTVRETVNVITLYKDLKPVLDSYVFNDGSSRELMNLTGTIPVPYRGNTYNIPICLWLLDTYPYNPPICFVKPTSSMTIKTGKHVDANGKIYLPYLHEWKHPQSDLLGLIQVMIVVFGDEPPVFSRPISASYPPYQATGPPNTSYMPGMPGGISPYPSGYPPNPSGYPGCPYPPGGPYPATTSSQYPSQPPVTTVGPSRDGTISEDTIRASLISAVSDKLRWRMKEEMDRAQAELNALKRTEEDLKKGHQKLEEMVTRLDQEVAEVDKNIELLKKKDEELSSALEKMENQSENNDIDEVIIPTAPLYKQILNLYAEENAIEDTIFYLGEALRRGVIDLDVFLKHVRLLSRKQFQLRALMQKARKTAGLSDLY

Molecule: Tsg101 UEV domain (NH2-terminal ubiquitin E2 variant domain of Tsg101) (from UniProt Q99816 2-145) (domain or fragment)
fold weaker binding affinity than for the HIV-1 PTAP peptide [1]: 7 fold
fold weaker binding affinity than for the HIV-1 PTAP peptide [2]: 4 fold
Kd [3]: 21 µM

Molecule: VIIPTAPLYK [Tsg101 VIIPTAPLYK]
binding affinity weaker than Tsg101 UEV binding to the HIV-1 PTAP peptide (Tsg101 UEV domain): fourfold

Other lines, results leading:

binding affinity weaker than Tsg101 UEV binding to the HIV-1 PTAP peptide (Tsg101 UEV domain): sevenfold
Molecule: SPTPSAPVPL [Hrs SPTPSAPVPL]

fold reduction of binding against wild-type Hrs [4]: ~2 fold
B1: Hrs^ΔPSAP, Gal4p activation domain fusion (alanine substitution of the Hrs 348PSAP351 sequence) (natural protein, human, UniProt O14964 1-777, looked up)
chain: MGRGSGTFERLLDKATSQLLLETDWESILQICDLIRQGDTQAKYAVNSIKKKVNDKNPHVALYALEVMESVVKNCGQTVHDEVANKQTMEELKDLLKRQVEVNVRNKILYLIQAWAHAFRNEPKYKVVQDTYQIMKVEGHVFPEFKESDAMFAAERAPDWVDAEECHRCRVQFGVMTRKHHCRACGQIFCGKCSSKYSTIPKFGIEKEVRVCEPCYEQLNRKAEGKATSTTELPPEYLTSPLSQQSQLPPKRDETALQEEEELQLALALSQSEAEEKERLRQKSTYTSYPKAEPMPSASSAPPASSLYSSPVNSSAPLAEDIDPELARYLNRNYWEKKQEEARKSPTAAAAVPLTEPAAQPGEGHAAPTNVVENPLPETDSQPIPPSGGPFSEPQFHNGESEESHEQFLKALQNAVTTFVNRMKSNHMRGRSITNDSAVLSLFQSINGMHPQLLELLNQLDERRLYYEGLQDKLAQIRDARGALSALREEHREKLRRAAEEAERQRQIQLAQKLEIMRQKKQEYLEVQRQLAIQRLQEQEKERQMRLEQQKQTVQMRAQMPAFPLPYAQLQAMPAAGGVLYQPSGPASFPSTFSPAGSVEGSPMHGVYMSQPAPAAGPYPSMPSTAADPSMVSAYMYPAGATGAQAAPQAQAGPTASPAYSSYQPTPTAGYQNVASQAPQSLPAISQPPQSSTMGYMGSQSVSMGYQPYNMQNLMTTLPSQDASLPPQQPYIAGQQPMYQQMAPSGGPPQQQPPVAQQPQAQGPPAQGSEAQLISFD
